According to publication PMC5617735 (Journal of the American Chemical Society, 2017):
Values after ≈ are worked out from the molar mass of the structure shown. Non-standard residues stand in square brackets, D forms with d. Residues, ends and D or L forms follow the SMILES beside them. ξ: configuration not given here. *: point of attachment. ξI = CCC(C)C(N)C(=O)O; Butyryl = CCCC(=O)*

Columns and labels:
Saccharomyces pombe = experiment: Antifungal assay; assay type: cell-based; details: read-out: IC50, Saccharomyces pombe
strains tested = experiment: Antibacterial and antifungal assays; assay type: cell-based
[1] = tested on: Staphylococcus aureus Newman; experiment: Antibacterial assay; assay type: cell-based; details: read-out: IC50, Staphylococcus aureus Newman
E. coli K12 = experiment: Antibacterial assay; assay type: cell-based; details: read-out: IC50, E. coli K12
Bacillus subtilis 168 = experiment: Antibacterial assay; assay type: cell-based; details: read-out: IC50, Bacillus subtilis 168
[2] = tested on: Pseudomonas aeruginosa PAO1; experiment: Antibacterial assay; assay type: cell-based; details: read-out: IC50, Pseudomonas aeruginosa PAO1
Saccharomyces cerevisiae = experiment: Antifungal assay; assay type: cell-based; details: read-out: IC50, Saccharomyces cerevisiae
[3] = tested on: Enterococcus faecalis OG1RF; experiment: Antibacterial assay; assay type: cell-based; details: read-out: IC50, Enterococcus faecalis OG1RF
[4] = tested on: sur cluster (surA and surC transcripts); experiment: RT-qPCR of sur cluster expression; assay type: cell-based, Streptomyces albus J1074; details: for induction of surA and surC: wt S. albus, vs DMSO control; for induction of surA and surC / elicitor concentration yielding optimal upregulation of sur: RT-qPCR; for upregulation of surC: at optimal elicitor concentration (~23 μM etoposide, ~30 μM ivermectin), vs DMSO; for elicitor concentration yielding optimal upregulation of sur: dose-response
In short: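 Wild-type S. albus J1074 cultures were exposed to the test compound, with DMSO as the negative control. surA and surC mRNA were measured by RT-qPCR and expressed as fold-change versus the DMSO control. For the dose-response, concentrations were multiples of a base level: 1x equals 5.7 μM or 7.6 μM final, depending on the elicitor.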

surR = experiment: RT-qPCR of surR expression upon elicitor exposure; assay type: cell-based, Streptomyces albus J1074; details: wt S. albus, vs DMSO control
S. albus = experiment: Growth inhibition of S. albus by elicitors; assay type: cell-based, Streptomyces albus J1074
[5] = tested on: ΔsurR S. albus secondary metabolite production; experiment: HPLC-Qtof-MS of sur metabolite production in ΔsurR strain treated with elicitor; assay type: cell-based, Streptomyces albus J1074; details: for increase in the production of surugamide I: HPLC-Qtof-MS; for upregulation of acyl-surugamide A / upregulation of albucyclone A: estimate based on lower limit of detection
recA and lexA = experiment: RT-qPCR of SOS response genes recA and lexA; assay type: cell-based, Streptomyces albus J1074; details: S. albus
cathepsin B = cathepsin B (Homo sapiens, UniProt P07858); experiment: Cathepsin B inhibition assay; assay type: biochemical; details: read-out: Half-maximal inhibitory concentration (IC50), Cathepsin B Inhibition

Molecule	IC50 (Saccharomyces pombe) [µM]	IC50 [1] [µM]	IC50 (E. coli K12) [µM]	IC50 (Bacillus subtilis 168) [µM]	IC50 [2] [µM]	IC50 (Saccharomyces cerevisiae) [µM]	IC50 [3] [µM]	IC50 (cathepsin B) [µM]	also measured
albuquinone A [compound 22]	> 100	> 100	> 100	> 100	> 100	> 100	> 100	–	antibiotic activity against the strains tested (strains tested): did not reveal significant antibiotic activity
CC(C)[C@@]1(NC(=O)[C@@H]2C[C@@H]3c4cccc5[nH]cc(c45)C[C@H]3N(C)C2)O[C@@]2(O)[C@@H]3CCCN3C(=O)[C@H](Cc3ccccc3)N2C1=O [dihydroergocristine]	–	–	–	–	–	–	–	–	induction of surA and surC [4]: 3 fold
ivermectin	–	–	–	–	–	–	–	–	down-regulation of surR expression (surR): 2–2.5 fold; inhibition of S. albus growth (S. albus; at the concentrations employed): did not inhibit S. albus growth; upregulation of surC [4]: 4.5 fold; elicitor concentration yielding optimal upregulation of sur [4]: ~ 30 μM; induction of surA and surC [4]: 3 fold; increase in the production of surugamide I [5]: > 35 fold; upregulation of acyl-surugamide A [5]: > 40 fold; upregulation of albucyclone A [5]: > 50 fold; induction of recA and lexA (recA and lexA): no changes
albucyclone A [compound 16]	–	–	–	–	–	–	–	> 100	–
CC[C@@H](C)[C@H]1NC(=O)[C@H](C(C)C)NC(=O)[C@@H](C)NC(=O)[C@H](C(C)C)NC(=O)[C@@H](CC(C)C)NC(=O)[C@@H](Cc2ccccc2)NC(=O)[C@H]([C@@H](C)CC)NC(=O)[C@H](CCCCN)NC1=O [compound 11, surugamide G] (cyclo(I[dF][dL]V[dA]V[dI]K))	> 100	> 100	> 100	> 100	> 100	> 100	> 100	> 100	–
COc1cc([C@@H]2c3cc4c(cc3[C@@H](O[C@@H]3O[C@@H]5CO[C@@H](C)O[C@H]5[C@H](O)[C@H]3O)[C@H]3COC(=O)[C@H]23)OCO4)cc(OC)c1O [etoposide]	–	–	–	–	–	–	–	–	down-regulation of surR expression (surR): 2–2.5 fold; IC50 (S. albus; Streptomyces albus, read-out: half-maximal inhibitory concentration (IC50) on S. albus): 10 µg/mL (≈ 17 µM); upregulation of surC [4]: ~ 10 fold; elicitor concentration yielding optimal upregulation of sur [4]: ~ 23 μM; induction of surA and surC [4]: 3 fold; increase in the production of surugamide I [5]: > 35 fold; upregulation of acyl-surugamide A [5]: > 40 fold; upregulation of albucyclone A [5]: > 50 fold
surugamide J [compound 14]	> 100	> 100	> 100	> 100	> 100	> 100	> 100	> 100	–
albucyclone F [compound 21]	> 100	> 100	> 100	> 100	> 100	> 100	> 100	> 100	–
CC[C@@H](C)[C@H]1NC(=O)[C@H](C(C)C)NC(=O)[C@@H](C)NC(=O)[C@H](C(C)C)NC(=O)[C@@H](CC(C)C)NC(=O)[C@@H](Cc2ccccc2)NC(=O)[C@H](C(C)C)NC(=O)[C@H](CCCCN)NC1=O [compound 12, surugamide H] (cyclo(KV[dF][dL]V[dA]V[dI]))	–	–	–	–	–	–	–	12.4	–
CCCC(=O)NCCCC[C@@H]1NC(=O)C(C(C)CC)NC(=O)C(C(C)CC)NC(=O)[C@@H](C)NC(=O)C(C(C)CC)NC(=O)[C@@H](CC(C)C)NC(=O)[C@@H](Cc2ccccc2)NC(=O)[C@H]([C@@H](C)CC)NC1=O (stereo partly drawn) [compound 15, acyl-surugamide A] (cyclo(I[dF][dL][ξI][dA][ξI][ξI]K(Butyryl)))	32.5	27.4	> 100	21.7	> 100	3.5	> 100	43.3	–
surugamide I [compound 13]	–	–	–	–	–	–	–	9	–
